# An excerpt weighted towards active compounds, which were near 1.9% of everything screened.
# DENV2 CPE rescue – inhibitors of DENV2 cytopathic effect | CPE inhibition, % at 9.99 µM | 1.7% of 350,000 active | DENV2-infected cells, cytopathic effect rescue, plate reader; in the data active = CPE inhibition above about 20%, passing the limit was not always enough; inconclusive = no clear call, values can overlap the other calls; tested in BHK-21 cells;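 note: 0% = median of neutral control wells and 100% = median of positive control wells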
# PGC1a acetyl inh – PGC1a acetylation modulation, inhibitor mode; U2OS PGC1a acetylation, AlphaScreen anti-acetyl-lysine; with virally co-expressed GCN5 acetyltransferase; inhibition, % at 15.6 µM; 0.17% of 350,000 active;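 active = every replicate shows inhibition of at least 40%; inconclusive = mean inhibition at least 40% but some replicate below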;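 note: 0% = neutral control wells and 100% = positive control wells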
# XiGFP reactiv – activators of X-chromosome reactivation in mouse fibroblasts; XiGFP mouse fibroblasts, % GFP-positive cells imaging, 3 d; cells co-treated with 5-aza-dC sensitizer; scaled so ellipticine positive control = 100%; activation, % at 7.58 µM; 0.055% of 360,000 active;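 active = mean normalized replicate activation at least 10% and every replicate at or above 10%; inconclusive = only one of the two criteria met; inactive = mean below 10% and not all replicates reach 10%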;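 note: 0% = median of on-plate neutral control wells and 100% = ellipticine 6 µM median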
#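 Material: SV40-immortalized XiGFP fibroblast cells, line 68-5-11 | Buffer or medium: DMEM containing 5-aza-dC | Dosing: One concentration, pinned | Times: 3 d treatment, 15 min room-temperature fixation | Controls: Ellipticine 6 µM positive control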
# CFTR F508del cor – correctors of CFTR F508del function in bronchial epithelial cells | CFBE cells, YFP halide quenching; stimulated with forskolin plus potentiator P3; % fluorescence drop versus neutral controls | 0.36% of 350,000 active | activity (quench increase), % at 7.58 µM;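 active = mean added fluorescence quench of at least 8% versus neutral control, with both replicates also reaching 8%; inconclusive = only one of the mean or replicate conditions met; inactive = mean below 8% and not both replicates reaching 8%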;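 note: cells transiently co-express mutant CFTR-F508del with the halide-sensitive YFP; corrector assay measuring rescue of mutant channel to the surface after 24 h compound exposure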
# Cneo AK release – Cryptococcus neoformans lysis via adenylate kinase release; lysis activity, % at 15 µM; C. neoformans lysis, adenylate kinase release luminescence, 4 h; normalised: neutral wells 0, clomiphene wells 100; 0.2% of 360,000 active; AID 651654;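 active = mean lysis activity across replicates of at least 80%, whatever share of replicates individually reach that level; inactive = mean lysis activity below 80%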
#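 Schedule: static 4 h at 37 °C with compound, 1 h detection; system: C. neoformans cells; benchmarks: Clomiphene as positive control; buffer or medium: fresh YPD medium; measure: luminescence rise reflecting yeast cell lysis; measured by: luminescent adenylate kinase detection reagent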
# FN deposition inh – fibronectin deposition inhibition | AH1F fibroblasts, Alexa488-fibronectin deposition fluorescence, overnight | inhibition, % at 12.6 µM | 0.086% of 350,000 active;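 active = mean inhibition across replicates of 30% or more, regardless of how many single replicates reach that level; inconclusive = mean under 30% yet at least half of replicates reach 30%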;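 note: positive control wells lacked labelled fibronectin entirely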
#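 Material: AH1F fibroblast monolayer depositing Alexa488-labelled fibronectin into matrix / Amount: 10000 AH1F cells per well / Signal: fluorescence 485/525 nm / Medium: DMEM, 2% serum / Compound: single dose, pinned / Incubation: 1 h cell adhesion before compound, then overnight fibronectin incubation / Reagent: Alexa488-FN, 24 nM final / Read-out: inhibition of fibronectin deposition signal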
# * hit, by the source's call; ? = inconclusive; / = no result shown.
SMILES,DENV2 CPE rescue,PGC1a acetyl inh,XiGFP reactiv,CFTR F508del cor,Cneo AK release,FN deposition inh
CC(=O)N1CC2(C1)[C@@H](c1ccc(-c3ccccc3C)cc1)[C@@H](CO)N2C(=O)CC1CC1,7,-2,0,-1,/,/
C/C=C/c1ccc([C@H]2[C@@H](CO)N3CCCCN(C(=O)Nc4ccc(OC)cc4)C[C@@H]23)cc1,30*,-1,0,-1,0,/
CCCNC(=O)C[C@@H]1CC[C@@H]2[C@H](COC[C@@H](O)CN2C(=O)Nc2c(C)noc2C)O1,9,8,0,0,-7,14
COc1ccccc1S(=O)(=O)N1[C@@H]2CNC[C@H]1C2c1ccc(/C=C/c2ccccc2)cc1 (some centres not stated),-2,-11,0,3,/,-1
CC(C)NC(=O)Nc1ccc2c(c1)CC(=O)N([C@@H](C)CO)C[C@@H](C)[C@@H](CN(C)Cc1ccc3c(c1)OCO3)O2,-4,0,0,2,-1,/
COCCOC(=O)c1[nH]c2c(c1C)C(=O)CC(c1cccs1)C2 (configuration not stated),0,2,0,13*,/,-7
CC(=O)N(c1cccc(C)c1)S(=O)(=O)c1ccc(Cl)cc1,1,53*,0,-2,-3,/
COc1cc(O)c(C(CC(=O)N2CCCC(C)C2)c2cc(OC)c(OC)c(OC)c2)c(OC)c1 (configuration not stated),62*,/,0,-2,0,-7
CCCN(C)C[C@H]1Oc2cc(C3=CCCCC3)ccc2S(=O)(=O)N([C@@H](C)CO)C[C@H]1C,/,-7,-1,1,/,/
COCC(=O)N1C[C@H](C)[C@@H](OC)CN(C)C(=O)c2ccc(NC(=O)c3cc(C)on3)cc2OC[C@H]1C,-4,1,0,-2,-3,-1
CC(C)NC(=O)Nc1cccc2c1O[C@@H](CN(C)C)[C@@H](C)CN([C@@H](C)CO)C2=O,12,2,0,2,-3,/
Cc1ccccc1NC(=O)/C(=C\c1cccs1)NC(=O)c1ccco1,/,/,/,/,/,1
C[C@@H]1CN([C@H](C)CO)C(=O)Cc2cc(NC(=O)CCC(F)(F)F)ccc2O[C@@H]1CN(C)Cc1ccc(-c2ccccc2)cc1,15,11,0,-1,0,/
CN(C)CCCN(C(=O)c1cc2cc([N+](=O)[O-])ccc2s1)c1nc2cc3c(cc2s1)OCCO3,-5,54*,0,0,10,8
COCC(=O)N(C)C[C@H]1Oc2ncc(C#CC(C)(C)O)cc2C(=O)N([C@H](C)CO)C[C@@H]1C,-5,-1,0,-2,-3,6
O=C(NCCN1CCOCC1)C(=O)NCC1OCCN1S(=O)(=O)c1ccc(F)cc1 (configuration not stated),3,/,0,0,1,3
CCN(CC)C(=O)c1oc2ccc(S(=O)(=O)N3CC(C)CC(C)C3)cc2c1C (configuration not stated),7,/,0,9.2*,-1,-7
CO[C@@H]1CN(C)C(=O)c2cc(NC(=O)C3CCCCC3)ccc2OC[C@H](C)N(C)C[C@H]1C,13,/,0,-2,-1,/
COC1=CC(=O)OC(c2cccc([N+](=O)[O-])c2)C1 (configuration not stated),41*,/,0,0,/,-2
C[C@H](CO)N1C[C@H](C)[C@@H](CN(C)Cc2ccc(Cl)c(Cl)c2)Oc2ccc(NC(=O)c3ccncc3)cc2CC1=O,0,-4,0,4,1,/
Cc1c(C)c2c(OCC(=O)N3CCC[C@H]3C(=O)O)cc3c(c2oc1=O)CCC(C)(C)O3,-11,7,/,-4,0,/
COc1ccc(Br)cc1[C@H]1[C@H]2C=CC[C@@H](C)[C@@H]2C(=O)N1Cc1ccccc1,66*,/,0,-1,4,6
C[C@@H]1CN([C@H](C)CO)S(=O)(=O)c2ccc(C#CC(C)(C)O)cc2O[C@@H]1CN(C)C(=O)C1CCCCC1,20*,-2,-1,-3,0,/
S=C(NCCc1cccc(Cl)c1)NCc1ccccc1,/,/,/,/,13,/
COc1ccc(S(=O)(=O)N[C@H]2C=C[C@@H](CC(=O)NCCc3ccccc3)O[C@@H]2CO)cc1,24*,-2,0,-1,2,/
SMILES,DENV2 CPE rescue,PGC1a acetyl inh,XiGFP reactiv,CFTR F508del cor,Cneo AK release,FN deposition inh
C[C@@H]1CCCCO[C@@H](CN(C)Cc2ccncc2)[C@@H](C)CN([C@@H](C)CO)C(=O)c2cc(NC(=O)NC3CCCCC3)ccc2O1,?,11,0,0,-3,-2
CCC(=O)N1C[C@H](C)[C@@H](OC)CN(C)C(=O)c2ccc(NC(=O)C3CC3)cc2OC[C@@H]1C,40*,-4,0,-1,/,0
CO[C@H]1CN(C)C(=O)c2cc(NC(=O)c3cc(C)on3)ccc2OC[C@H](C)N(C)C[C@@H]1C,1,-19,0,-2,2,/
C[C@@H]1CCCCO[C@@H](CN(C)Cc2ccc(Cl)c(Cl)c2)[C@@H](C)CN([C@H](C)CO)C(=O)c2cc(NS(=O)(=O)c3ccc(F)cc3)ccc2O1,-7,-10,0,3,-1,-10
C[C@H](O)C#Cc1ccc2c(c1)O[C@@H](CN(C)C)[C@H](C)CN([C@H](C)CO)S2(=O)=O,13,-1,0,-1,-5,48*
CCC(=O)N(C)C[C@@H]1Oc2cc(C#CC(C)(C)O)ccc2S(=O)(=O)N([C@H](C)CO)C[C@H]1C,-4,-12,-1,-4,103*,0
CN1/C(=C\C=C2/SC(=S)NC2=O)C(C)(C)c2ccccc21,5,/,1,25*,/,-27
C[C@H](CO)N1C[C@H](C)[C@@H](CN(C)Cc2ccccc2)Oc2ccc(NC(=O)Nc3cccc4ccccc34)cc2CC1=O,1,/,0,1,-6,/
NC1=NC(=O)C(=Cc2ccccc2)S1,30*,/,0,1,/,8
COc1cccc(NC(=O)c2nn(C)c(C(=O)Nc3cccc(OC)c3)c2[N+](=O)[O-])c1,-4,/,0,-4,0,1
CCOc1ccc(/C=N/NC(=O)c2ccccc2Cl)cc1CN1CC2CC(C1)c1cccc(=O)n1C2 (configuration not stated),-6,-11,/,3,5,/
Cc1cc(O)cc(=O)n1-c1cccc(F)c1,1,/,0,0,/,-3

# Screening data deposited in PubChem by Broad Institute.
